Data as given in ChEMBL document CHEMBL4371098, “C-Phycocyanin from Spirulina Inhibits α-Synuclein and Amyloid-β Fibril Formation but Not Amorphous Aggregation” (J Nat Prod, 2019).
Active and inactive are the calls of the source. The calls are words filed in the database; no cut-off is given here.

Assays:
[1] = tested on: Alpha-synuclein (Homo sapiens), P37840 [A53T]; experiment: Inhibition of fibril formation of human alpha-synuclein A53T mutant expressed in Escherichia coli BL21(DE3) after 100 hrs by ThT fluorescence assay
Summary of the method: (§1)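 αS (10 μM) incubated 100 h at 37 °C in 500 mM ammonium acetate pH 7.4 with C-PC at αS:C-PC 2:1 to 200:1; ThT read at 440/490 nm; inhibition = end-point (100 h) ThT fluorescence with C-PC as percentage of αS alone; n = 3, mean ± SEM.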

[2] = target: Amyloid-beta precursor protein (Homo sapiens) (UniProt P05067); experiment: Inhibition of amyloid beta (1 to 40) (unknown origin) fibril formation at 2 uM after 25 hrs by uranyl acetate staining based transmission electron microscopic method
Summary of the method: (§2)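 End-point samples from ThT aggregation assays (αS or Aβ 10 μM, C-PC 2 μM; αS 100 h, Aβ40 25 h, Aβ42 2 h) adsorbed on carbon-coated grids, negatively stained with 2% (w/v) uranyl acetate, imaged by TEM.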

[3] = tested on: Alpha-synuclein (Homo sapiens), P37840 [A53T]; experiment: Inhibition of fibril formation of human alpha-synuclein A53T mutant expressed in Escherichia coli BL21(DE3) at protein to compound molar ratio of 200:1 after 100 hrs by ThT fluorescence assay relative to control; details: concentration not given here; summary of the method: as §1
[4] = tested on: Alpha-synuclein (Homo sapiens), P37840 [A53T]; experiment: Binding affinity to human alpha-synuclein A53T mutant expressed in Escherichia coli BL21(DE3) assessed as compound-protein stable complex formation at 2 uM after 20 hrs by size-exclusion chromatographic method
[5] = target: Amyloid-beta precursor protein (Homo sapiens) (UniProt P05067); experiment: Inhibition of amyloid beta (1 to 40) (unknown origin) fibril formation at protein to compound ratio of 5:1 after 100 hrs by ThT fluorescence assay
Summary of the method: (§3)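 Aβ40 or Aβ42 (10 μM; NaOH-pretreated stock for monomerization) incubated with C-PC at 5:1 Aβ:C-PC in 500 mM ammonium acetate pH 7.4, 37 °C, sealed plates, up to 100 h; ThT fluorescence 440/490 nm; triplicate, mean ± SEM.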

[6] = target: Amyloid-beta precursor protein (Homo sapiens) (UniProt P05067); experiment: Inhibition of amyloid beta (1 to 42) (unknown origin) fibril formation at 2 uM after 2 hrs by uranyl acetate staining based transmission electron microscopic method; summary of the method: as §2
[7] = tested on: Alpha-synuclein (Homo sapiens), P37840 [A53T]; experiment: Binding affinity to human 15N-labeled alpha-synuclein A53T mutant expressed in Escherichia coli BL21(DE3) assessed as chemical perturbation at H50 at 7.5 uM by 2D 1H-15N HSQC NMR analysis
Summary of the method: (§4)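 Uniformly 15N-labelled monomeric αS (grown in M9 medium with [15N]NH4Cl, IPTG-induced) titrated with C-PC; 1H–15N HSQC spectra in 10 mM Na2HPO4, 100 mM NaCl, pH 7.4; amide chemical shift changes and signal-to-noise monitored using prior resonance assignments.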

[8] = tested on: Alpha-synuclein (Homo sapiens), P37840 [A53T]; experiment: Binding affinity to human alpha-synuclein A53T mutant expressed in Escherichia coli BL21(DE3) assessed as compound-protein stable complex formation at 2 uM after 20 hrs by native mass spectrometry analysis
Summary of the method: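 αS (10 μM) incubated with C-PC (2 μM) at 40 °C for 20 h, then analysed by native nanoelectrospray MS for αS–C-PC complex peaks versus monomer/dimer and C-PC oligomer species.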

[9] = tested on: Alpha-synuclein (Homo sapiens), P37840 [A53T]; experiment: Inhibition of preformed fibrils of human alpha-synuclein A53T mutant expressed in Escherichia coli BL21(DE3) at 5 uM treated after 60 hrs during fibril elongation phase by ThT fluorescence assay
Summary of the method: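 ThT-monitored αS (10 μM) aggregation at 37 °C in 500 mM ammonium acetate pH 7.4; C-PC (5 μM) added at 60 h during elongation, and fluorescence (440/490 nm) followed afterwards; n = 3.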

[10] = tested on: Alpha-synuclein (Homo sapiens), P37840 [A53T]; experiment: Binding affinity to human 15N-labeled alpha-synuclein A53T mutant expressed in Escherichia coli BL21(DE3) assessed as reduction in signal to noise ratio at 7.5 uM by 2D 1H-15N HSQC NMR analysis; summary of the method: as §4
[11] = target: Amyloid-beta precursor protein (Homo sapiens) (UniProt P05067); experiment: Inhibition of amyloid beta (1 to 42) (unknown origin) fibril formation at protein to compound ratio of 5:1 after 100 hrs by ThT fluorescence assay; summary of the method: as §3
[12] = Self fibrillation of the compound in pH 7.4 ammonium acetate buffer after 100 hrs by ThT fluorescence assay
Summary of the method: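 C-PC alone incubated in 500 mM ammonium acetate pH 7.4 at 37 °C with ThT; fluorescence at 440/490 nm tracked over time.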

[13] = tested on: Alpha-synuclein (Homo sapiens), P37840 [A53T]; experiment: Inhibition of fibril formation of human alpha-synuclein A53T mutant expressed in Escherichia coli BL21(DE3) assessed as reduction in mature fibrils formation at 2 uM after 100 hrs by uranyl acetate staining based transmission electron microscopic method; summary of the method: as §2
Saccharomyces cerevisiae = experiment: Inhibition of heat-induced amorphous aggregation of yeast ADH at 2.5 uM measured over 2 hrs by light scattering assay
Summary of the method: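 ADH (5 μM) aggregation induced with 20 mM DTT and 2 mM EDTA (final) at 42 °C; light scattering followed as absorbance at 340 nm over 2 h, with or without C-PC (2.5 μM); triplicate, mean ± SEM.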

Catalase (Bos taurus) = target: T1, Catalase (Bos taurus) (UniProt P00432); experiment: Inhibition of heat-induced amorphous aggregation of bovine liver catalase at 2.5 uM measured over 2 hrs by light scattering assay
T1 sequence (whole entry): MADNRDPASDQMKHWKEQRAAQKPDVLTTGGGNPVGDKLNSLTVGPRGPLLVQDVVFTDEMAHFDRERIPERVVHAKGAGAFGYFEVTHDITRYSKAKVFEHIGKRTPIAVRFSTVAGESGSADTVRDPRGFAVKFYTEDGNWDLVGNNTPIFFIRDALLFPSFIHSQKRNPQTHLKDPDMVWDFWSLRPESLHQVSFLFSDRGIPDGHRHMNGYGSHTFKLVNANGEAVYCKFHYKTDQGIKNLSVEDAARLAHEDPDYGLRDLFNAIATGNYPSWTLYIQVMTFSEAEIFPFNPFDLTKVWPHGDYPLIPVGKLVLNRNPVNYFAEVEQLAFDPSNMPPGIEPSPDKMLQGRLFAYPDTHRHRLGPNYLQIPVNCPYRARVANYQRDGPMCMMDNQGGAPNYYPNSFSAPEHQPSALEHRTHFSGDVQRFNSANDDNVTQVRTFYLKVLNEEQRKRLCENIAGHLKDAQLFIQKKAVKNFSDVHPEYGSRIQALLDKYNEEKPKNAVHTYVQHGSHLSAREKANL
Summary of the method: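 Catalase (5 μM) aggregated by heating at 55 °C; absorbance (light scattering) at 340 nm tracked for 2 h with or without C-PC (2.5 μM); triplicate, mean ± SEM.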

[14] = tested on: Alpha-synuclein (Homo sapiens), P37840 [A53T]; experiment: Induction of conformational changes in human alpha-synuclein A53T mutant expressed in Escherichia coli BL21(DE3) assessed as ion population arrival time distribution at 2 uM after 20 hrs by ion mobility-mass spectrometry analysis (reference value: 5.23 milliseconds)

Amyloid-beta precursor protein (Homo sapiens), sequence (P05067 whole entry): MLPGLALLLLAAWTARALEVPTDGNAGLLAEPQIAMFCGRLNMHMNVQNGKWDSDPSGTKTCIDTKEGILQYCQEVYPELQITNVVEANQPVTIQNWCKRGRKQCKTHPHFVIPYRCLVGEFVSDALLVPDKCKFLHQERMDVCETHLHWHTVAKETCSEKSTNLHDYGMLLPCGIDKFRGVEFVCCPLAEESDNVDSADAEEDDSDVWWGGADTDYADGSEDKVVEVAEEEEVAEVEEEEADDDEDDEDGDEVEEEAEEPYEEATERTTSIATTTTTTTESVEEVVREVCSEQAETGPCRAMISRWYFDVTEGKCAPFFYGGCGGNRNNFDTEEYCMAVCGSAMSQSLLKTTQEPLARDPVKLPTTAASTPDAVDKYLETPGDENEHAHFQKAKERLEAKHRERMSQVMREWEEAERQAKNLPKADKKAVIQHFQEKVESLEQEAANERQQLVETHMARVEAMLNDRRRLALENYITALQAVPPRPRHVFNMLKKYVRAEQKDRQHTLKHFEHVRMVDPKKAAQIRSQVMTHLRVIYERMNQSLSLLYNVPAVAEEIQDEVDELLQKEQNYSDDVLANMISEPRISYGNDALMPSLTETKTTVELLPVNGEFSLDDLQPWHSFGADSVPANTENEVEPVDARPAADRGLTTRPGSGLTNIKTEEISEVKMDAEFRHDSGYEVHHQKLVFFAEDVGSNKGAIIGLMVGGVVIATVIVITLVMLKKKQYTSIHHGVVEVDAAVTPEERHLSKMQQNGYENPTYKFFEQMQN

Question: Which inhibition [1] does the source give for `C/C=C1/C(=C\c2[nH]c(/C=C3N=C(/C=C4/NC(=O)C(CC)=C4C)C(C)=C/3CCC(=O)O)c(CCC(=O)O)c2C)NC(=O)C1C` (stereo unspecified) here?
Answer: Dose-dependent effect

Question: What about the inhibition [2] of the same compound?
Answer: Active

Question: What about the inhibition [3] of the same compound?
Answer: 50%

Question: What about the Activity [4] of the same compound?
Answer: inactive

Question: What about the inhibition [5] of the same compound?
Answer: Active

Question: And the inhibition [6]?
Answer: Active

Question: And the Activity [7]?
Answer: Active

Question: And the Activity [8]?
Answer: inactive

Question: What about the inhibition [9] of the same compound?
Answer: Active

Question: And the Activity [10]?
Answer: Active

Question: And the inhibition [11]?
Answer: Active

Question: What about the Activity [12] of the same compound?
Answer: inactive

Question: What about the inhibition [13] of the same compound?
Answer: Active

Question: What about the inhibition (Saccharomyces cerevisiae) of the same compound?
Answer: inactive

Question: What about the inhibition (Catalase (Bos taurus)) of the same compound?
Answer: inactive

Question: What about the TIME [14] of the same compound?
Answer: 1.4e-06 h
